Results pooled from the literature.
Sample: plasma

| SMILES | system | setting | quantity | result |
| --- | --- | --- | --- | --- |
| Cc1cc(Nc2cc(N3CCN(C)CC3)nc(/C=C/c3ccccc3)n2)n[nH]1 | human | oral, 350 mg/m², patients | Vd/F | 2340 L |
| COc1cc(C(=O)NC2CCN(C)CC2)c(F)cc1Nc1ncc(C(F)(F)F)c(Oc2cccc3c2C(=O)N(C)C3)n1 | human | oral, 25 mg, single dose, patients | Vd/F | 331 L |
| CO[C@H]1CC[C@H](N2C(=O)CNc3ncc(-c4ccc(C(C)(C)O)nc4)nc32)CC1 | human | oral, 7.5 mg, patients | Vd/F | 235 L |
| COc1ccc([C@@H]2CN(C(=O)[C@@H](O)CO)C[C@@]2(C)[C@@H](C)O)cc1OC1CN(c2ccc(C)cn2)C1 | human | oral, 10 mg, single dose, healthy volunteers | Vd/F | 57.6 L |
| c1cnc2ccc(Nc3nc(NC4CC4)c4nc[nH]c4n3)cc2c1 | human | oral, 200 mg/m², patients | Vd/F | 267 L |
| CCNCCCNC/C=C\CNCCCNCC | human | intravenous, 100 mg, patients, infusion | Vd | 1.17 L/kg |
| CC(C)(Sc1ccncc1-c1ccc(C#N)c2ccccc12)C(=O)O | male human | oral, 40 mg, single dose, fasted, healthy volunteers | Vd/F | 280 L |
| C[C@@]1(c2cc(NC(=O)c3ccc(C#N)cn3)ccc2F)C=CSC(N)=N1 | human | oral, 90 mg, single dose | Vd/F | 240 L |
